Results reported in ChEMBL document CHEMBL3414420, “Synthesis of xanthohumol analogues and discovery of potent thioredoxin reductase inhibitor as potential anticancer agent” (J Med Chem, 2015).
pIC50: −log10 of the molar value. Activity calls are given as the source filed them. The rule behind the calls is not given here.

Test system: not listed separately
Experiment: In vitro inhibition of TrxR U498C mutant (unknown origin) up to 40 uM after 2 hrs incubation by microplate reader
Details: not given

Row | SMILES | inhibition
1 | COc1cc(OC)c(C(=O)/C=C/c2cccc([N+](=O)[O-])c2)c(OC)c1 | inactive

Test system: HepG2
Experiment: Cytotoxicity against human HepG2 cells assessed as inhibition of cell proliferation after 72 hrs by MTT assay
Format: functional, cell-based
Details: HepG2, 72 h
Method in brief: (§1)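 Cells, 5×10^3 per well, exposed in triplicate at 37 °C; DMSO-only wells as controls (0.1% v/v DMSO in all cell work). After 68 h, MTT (5 mg/mL stock) was added for a further 4 h. Overnight solubilisation at 37 °C in 10% SDS/5% isobutanol/0.1% HCl, then A570 read.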

Row | SMILES | pIC50
2 | COc1ccccc1/C=C/C(=O)c1c(O)cc(O)cc1OC | 4.82
3 | COc1cc(OC)c(C(=O)/C=C/c2ccc(OC)c(OC)c2)c(OC)c1 | 4.94
4 | COc1cc(OC)c(C(=O)/C=C/c2ccc(OC)c(OC)c2OC)c(OC)c1 | < 4.30
5 | COc1ccccc1/C=C/C(=O)c1c(OC)cc(O)c(CC=C(C)C)c1O | 4.84
6 | COc1cc(/C=C/C(=O)c2c(O)cc(O)cc2OC)cc(OC)c1OC | 4.69
7 | COc1cc(O)cc(O)c1C(=O)/C=C/c1ccc(C)cc1 | < 4.30
8 | COc1cc(/C=C/C(=O)c2c(OC)cc(O)c(CC=C(C)C)c2O)ccc1O | 4.66
9 | COc1cc(O)cc(O)c1C(=O)/C=C/c1ccc(O)c(O)c1 | 4.54
10 | COc1cc(/C=C/C(=O)c2c(O)cc(O)cc2OC)cc(OC)c1 | 4.75
11 | COc1cc(O)cc(O)c1C(=O)/C=C/c1ccc([N+](=O)[O-])cc1 | 4.39
12 | COc1cc(O)cc(O)c1C(=O)/C=C/c1ccc(Cl)cc1 | 4.91
13 | COc1cc(O)c(CC=C(C)C)c(O)c1C(=O)/C=C/c1ccc(Cl)cc1 | 5.00
14 | COc1cc(OC)c(C(=O)/C=C/c2cc(OC)c(OC)c(OC)c2)c(OC)c1 | 4.78
15 | COc1cc(OC)c(C(=O)/C=C/c2ccc(O)c(OC)c2)c(OC)c1 | 4.77
16 | COc1cc(O)c(CC=C(C)C)c(O)c1C(=O)/C=C/c1ccc(O)c(O)c1 | 4.82
17 | COc1cc(OC)c(C(=O)/C=C/c2ccc(N)cc2)c(OC)c1 | 4.34
18 | COc1cc(O)c(CC=C(C)C)c(O)c1C(=O)/C=C/c1ccc(O)cc1 [XANTHOHUMOL] | 4.46
19 | COc1cc(O)cc(O)c1C(=O)/C=C/c1ccc(O)cc1 [HELICHRYSETIN] | 4.40
20 | COc1ccc(/C=C/C(=O)c2c(OC)cc(O)c(CC=C(C)C)c2O)cc1OC | 4.86

Test system: HeLa
Experiment: Cytotoxicity against human HeLa cells assessed as inhibition of cell proliferation after 72 hrs by MTT assay
Format: functional, cell-based
Details: not given
Method in brief: as §1

Row | SMILES | pIC50
21 | COc1ccccc1/C=C/C(=O)c1c(O)cc(O)cc1OC | 4.36
22 | COc1cc(OC)c(C(=O)/C=C/c2ccc(OC)c(OC)c2)c(OC)c1 | 4.74
23 | COc1cc(OC)c(C(=O)/C=C/c2ccc(OC)c(OC)c2OC)c(OC)c1 | < 4.30
24 | COc1ccccc1/C=C/C(=O)c1c(OC)cc(O)c(CC=C(C)C)c1O | 4.71
25 | COc1cc(/C=C/C(=O)c2c(O)cc(O)cc2OC)cc(OC)c1OC | 4.72
26 | COc1cc(O)cc(O)c1C(=O)/C=C/c1ccc(C)cc1 | < 4.30
27 | COc1cc(/C=C/C(=O)c2c(OC)cc(O)c(CC=C(C)C)c2O)ccc1O | 4.47
28 | COc1cc(O)cc(O)c1C(=O)/C=C/c1ccc(O)c(O)c1 | 4.67
29 | COc1cc(/C=C/C(=O)c2c(O)cc(O)cc2OC)cc(OC)c1 | 4.88
30 | COc1cc(O)cc(O)c1C(=O)/C=C/c1ccc([N+](=O)[O-])cc1 | < 4.30
31 | COc1cc(O)cc(O)c1C(=O)/C=C/c1ccc(Cl)cc1 | 4.77
32 | COc1cc(O)c(CC=C(C)C)c(O)c1C(=O)/C=C/c1ccc(Cl)cc1 | 4.78
33 | COc1cc(OC)c(C(=O)/C=C/c2cc(OC)c(OC)c(OC)c2)c(OC)c1 | 5.00
34 | COc1cc(OC)c(C(=O)/C=C/c2ccc(O)c(OC)c2)c(OC)c1 | 4.35
35 | COc1cc(O)c(CC=C(C)C)c(O)c1C(=O)/C=C/c1ccc(O)c(O)c1 | 4.42
36 | COc1cc(OC)c(C(=O)/C=C/c2ccc(N)cc2)c(OC)c1 | < 4.30
37 | COc1cc(O)c(CC=C(C)C)c(O)c1C(=O)/C=C/c1ccc(O)cc1 [XANTHOHUMOL] | 4.39
38 | COc1cc(O)cc(O)c1C(=O)/C=C/c1ccc(O)cc1 [HELICHRYSETIN] | 4.32
39 | COc1ccc(/C=C/C(=O)c2c(OC)cc(O)c(CC=C(C)C)c2O)cc1OC | 4.56

Test system: A549
Experiment: Cytotoxicity against human A549 cells assessed as inhibition of cell proliferation after 72 hrs by MTT assay
Format: functional, cell-based
Details: A549, 72 h
Method in brief: as §1

Row | SMILES | pIC50
40 | COc1ccccc1/C=C/C(=O)c1c(O)cc(O)cc1OC | 4.32
41 | COc1cc(OC)c(C(=O)/C=C/c2ccc(OC)c(OC)c2)c(OC)c1 | 4.41
42 | COc1cc(OC)c(C(=O)/C=C/c2ccc(OC)c(OC)c2OC)c(OC)c1 | 4.35
43 | COc1ccccc1/C=C/C(=O)c1c(OC)cc(O)c(CC=C(C)C)c1O | 4.90
44 | COc1cc(/C=C/C(=O)c2c(O)cc(O)cc2OC)cc(OC)c1OC | 4.55
45 | COc1cc(O)cc(O)c1C(=O)/C=C/c1ccc(C)cc1 | < 4.30
46 | COc1cc(/C=C/C(=O)c2c(OC)cc(O)c(CC=C(C)C)c2O)ccc1O | 4.93
47 | COc1cc(O)cc(O)c1C(=O)/C=C/c1ccc(O)c(O)c1 | 4.93
48 | COc1cc(/C=C/C(=O)c2c(O)cc(O)cc2OC)cc(OC)c1 | 4.47
49 | COc1cc(O)cc(O)c1C(=O)/C=C/c1ccc([N+](=O)[O-])cc1 | < 4.30
50 | COc1cc(O)cc(O)c1C(=O)/C=C/c1ccc(Cl)cc1 | 4.74
51 | COc1cc(O)c(CC=C(C)C)c(O)c1C(=O)/C=C/c1ccc(Cl)cc1 | 4.93
52 | COc1cc(OC)c(C(=O)/C=C/c2cc(OC)c(OC)c(OC)c2)c(OC)c1 | 4.65
53 | COc1cc(OC)c(C(=O)/C=C/c2ccc(O)c(OC)c2)c(OC)c1 | 4.36
54 | COc1cc(O)c(CC=C(C)C)c(O)c1C(=O)/C=C/c1ccc(O)c(O)c1 | 4.79
55 | COc1cc(OC)c(C(=O)/C=C/c2ccc(N)cc2)c(OC)c1 | < 4.30
56 | COc1cc(O)c(CC=C(C)C)c(O)c1C(=O)/C=C/c1ccc(O)cc1 [XANTHOHUMOL] | 4.52
57 | COc1cc(O)cc(O)c1C(=O)/C=C/c1ccc(O)cc1 [HELICHRYSETIN] | < 4.30
58 | COc1ccc(/C=C/C(=O)c2c(OC)cc(O)c(CC=C(C)C)c2O)cc1OC | 4.80

Target: Thioredoxin reductase 1 (Rattus norvegicus) (UniProt O89049)
Sequence (O89049 whole entry, looked up): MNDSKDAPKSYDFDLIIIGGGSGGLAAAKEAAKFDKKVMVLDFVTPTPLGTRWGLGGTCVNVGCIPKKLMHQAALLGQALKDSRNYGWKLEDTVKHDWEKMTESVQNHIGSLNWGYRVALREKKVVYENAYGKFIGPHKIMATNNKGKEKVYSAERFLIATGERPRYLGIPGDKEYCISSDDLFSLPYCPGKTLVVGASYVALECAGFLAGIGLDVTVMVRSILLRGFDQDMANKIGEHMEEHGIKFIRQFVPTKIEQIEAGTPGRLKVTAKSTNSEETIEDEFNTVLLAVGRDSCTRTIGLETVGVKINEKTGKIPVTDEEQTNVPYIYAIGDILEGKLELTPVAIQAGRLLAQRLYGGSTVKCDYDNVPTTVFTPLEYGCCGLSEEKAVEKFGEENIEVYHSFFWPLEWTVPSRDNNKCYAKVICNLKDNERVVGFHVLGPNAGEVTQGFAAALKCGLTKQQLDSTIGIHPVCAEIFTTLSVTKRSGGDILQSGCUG
Experiment: In vitro inhibition of NADPH-reduced TrxR (unknown origin) after 2 hrs incubation by microplate reader
Details: not given

Row | SMILES | IC50 [µM]
59 | COc1cc(OC)c(C(=O)/C=C/c2cccc([N+](=O)[O-])c2)c(OC)c1 | 12.8

Target: T1, Thioredoxin reductase (Homo sapiens, UniProt Q16881+Q9NNW7+Q86VQ6)
Experiment: Inhibition of TrxR in human HeLa cells after 48 hrs by TRFS-green based fluorescence microscopy
Format: cell-based
Details: not given
Method in brief: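 Live HeLa cells exposed to compound for 44 h, then to TRFS-green (10 μM) for a further 4 h. Green fluorescence, which tracks cellular TrxR activity, imaged alongside phase contrast.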

Row | SMILES | inhibition
60 | COc1cc(OC)c(C(=O)/C=C/c2cccc([N+](=O)[O-])c2)c(OC)c1 | Dose-dependent effect

Target: T1, Thioredoxin reductase
Experiment: Inhibition of TrxR in human HeLa cells after 48 hrs by end point reduction assay
Format: cell-based
Details: not given
Method in brief: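 HeLa cells treated 48 h, lysed in RIPA buffer and protein measured by Bradford. Lysate (20 μg) incubated 30 min at 37 °C with 0.3 mM insulin, 660 μM NADPH and 15 μM E. coli Trx (pH 7.6). Stopped with DTNB in 6 M guanidine-HCl; A412 minus Trx-free blank, as % of DMSO control.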

Row | SMILES | inhibition
61 | COc1cc(OC)c(C(=O)/C=C/c2cccc([N+](=O)[O-])c2)c(OC)c1 | Dose-dependent effect

Target: T1, Thioredoxin reductase
Experiment: Inhibition of TrxR in human HeLa cells by Trx-mediated insulin reduction assay
Details: not given

Row | SMILES | IC50 [µM]
62 | COc1cc(OC)c(C(=O)/C=C/c2cccc([N+](=O)[O-])c2)c(OC)c1 | 3.5
63 | COc1cc(O)c(CC=C(C)C)c(O)c1C(=O)/C=C/c1ccc(O)cc1 [XANTHOHUMOL] | > 40
